From ChEMBL document CHEMBL3085721, “Nonhydrolyzable ATP analogues as selective inhibitors of human NPP1: a combined computational/experimental study” (J Med Chem, 2013)
The source made the active and inactive calls. The calls are words filed in the database; no cut-off is given here.

Experiments:
[1] = target: T1, Ectonucleotide pyrophosphatase/phosphodiesterase family member 1 (Homo sapiens) (UniProt P22413); test: Competitive inhibition of human NPP1 expressed in COS7 cells assessed as production of p-nitrophenol using pnp-TMP as the substrate preincubated at 25 to 100 uM for 3 mins before substrate addition measured after 15 mins by Dixon/Cornish Bowden method; type: cell-based; details: COS-7
T1 sequence (whole entry): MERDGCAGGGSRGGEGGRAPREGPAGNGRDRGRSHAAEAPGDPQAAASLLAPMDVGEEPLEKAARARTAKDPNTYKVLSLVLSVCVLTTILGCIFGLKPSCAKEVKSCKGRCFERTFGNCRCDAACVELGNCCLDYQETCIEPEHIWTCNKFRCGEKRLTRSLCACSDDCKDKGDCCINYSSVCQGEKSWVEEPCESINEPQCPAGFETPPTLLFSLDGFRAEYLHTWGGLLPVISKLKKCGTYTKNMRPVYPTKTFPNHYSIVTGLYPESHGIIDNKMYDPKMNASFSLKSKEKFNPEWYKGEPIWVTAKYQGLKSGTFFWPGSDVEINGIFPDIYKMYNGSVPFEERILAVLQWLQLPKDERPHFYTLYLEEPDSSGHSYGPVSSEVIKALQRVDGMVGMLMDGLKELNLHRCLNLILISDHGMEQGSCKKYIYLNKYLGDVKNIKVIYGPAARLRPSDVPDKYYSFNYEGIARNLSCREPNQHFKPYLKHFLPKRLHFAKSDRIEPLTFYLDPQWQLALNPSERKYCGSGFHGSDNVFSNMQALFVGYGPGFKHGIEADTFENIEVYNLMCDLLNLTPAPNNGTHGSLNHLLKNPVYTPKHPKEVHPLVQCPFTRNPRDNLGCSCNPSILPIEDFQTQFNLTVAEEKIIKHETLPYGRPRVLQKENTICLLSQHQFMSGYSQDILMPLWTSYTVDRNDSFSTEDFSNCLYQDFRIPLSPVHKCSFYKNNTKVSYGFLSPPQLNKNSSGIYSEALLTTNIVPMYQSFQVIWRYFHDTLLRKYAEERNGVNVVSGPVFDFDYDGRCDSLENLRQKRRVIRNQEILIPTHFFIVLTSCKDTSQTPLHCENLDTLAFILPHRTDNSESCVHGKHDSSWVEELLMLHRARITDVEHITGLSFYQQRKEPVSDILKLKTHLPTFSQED
How it was run: (§1)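 Crude protein extract from COS-7 cells transiently transfected with human NPP1 (sonicated, debris cleared at 300g), preincubated 3 min at 37 °C with inhibitor (0, 25, 50, 100 μM) in 1 mM CaCl2, 140 mM NaCl, 5 mM KCl, 50 mM Tris pH 8.5. pnp-TMP (25, 50, 100 μM) added; p-nitrophenol read at 410 nm after 15 min. Ki,app and inhibition type from Dixon and Cornish-Bowden plots, three independent experiments.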

[2] = target: T2, Ectonucleoside triphosphate diphosphohydrolase 8 (Homo sapiens) (UniProt Q5MY95); test: Inhibition of human NTPDase8 assessed as amount of inorganic phosphate released using ATP as the substrate preincubated at 100 uM for 3 mins before substrate addition after 15 mins by malachite green reagent method
T2 sequence (whole entry): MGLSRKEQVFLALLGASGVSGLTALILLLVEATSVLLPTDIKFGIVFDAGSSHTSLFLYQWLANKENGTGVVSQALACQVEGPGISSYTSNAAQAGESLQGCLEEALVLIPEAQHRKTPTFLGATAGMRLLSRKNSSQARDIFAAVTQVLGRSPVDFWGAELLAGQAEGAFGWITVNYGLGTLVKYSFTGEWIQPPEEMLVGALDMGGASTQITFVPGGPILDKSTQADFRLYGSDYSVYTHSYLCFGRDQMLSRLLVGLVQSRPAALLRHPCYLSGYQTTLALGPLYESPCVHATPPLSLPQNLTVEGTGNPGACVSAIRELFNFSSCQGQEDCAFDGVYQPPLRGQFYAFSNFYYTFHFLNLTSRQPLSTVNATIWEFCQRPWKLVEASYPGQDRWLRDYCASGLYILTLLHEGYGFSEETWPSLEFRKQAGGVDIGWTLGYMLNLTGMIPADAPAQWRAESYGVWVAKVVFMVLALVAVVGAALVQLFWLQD
How it was run: (§2)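 Crude extracts of COS-7 cells transiently transfected with human NTPDase1, -2, -3 or -8, preincubated 3 min at 37 °C in Tris-Ringer medium pH 7.4 with analogue (final 100 μM). Started with 100 μM ATP, stopped after 15 min with malachite green; released Pi read at 630 nm. ATP alone set as 100%. Mean ± SD of 3−6 experiments in triplicate.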

[3] = target: T3, Ectonucleoside triphosphate diphosphohydrolase 3 (Homo sapiens) (UniProt O75355); test: Inhibition of human NTPDase3 assessed as amount of inorganic phosphate released using ATP as the substrate preincubated at 100 uM for 3 mins before substrate addition after 15 mins by malachite green reagent method; how it was run: as §2
T3 sequence (whole entry): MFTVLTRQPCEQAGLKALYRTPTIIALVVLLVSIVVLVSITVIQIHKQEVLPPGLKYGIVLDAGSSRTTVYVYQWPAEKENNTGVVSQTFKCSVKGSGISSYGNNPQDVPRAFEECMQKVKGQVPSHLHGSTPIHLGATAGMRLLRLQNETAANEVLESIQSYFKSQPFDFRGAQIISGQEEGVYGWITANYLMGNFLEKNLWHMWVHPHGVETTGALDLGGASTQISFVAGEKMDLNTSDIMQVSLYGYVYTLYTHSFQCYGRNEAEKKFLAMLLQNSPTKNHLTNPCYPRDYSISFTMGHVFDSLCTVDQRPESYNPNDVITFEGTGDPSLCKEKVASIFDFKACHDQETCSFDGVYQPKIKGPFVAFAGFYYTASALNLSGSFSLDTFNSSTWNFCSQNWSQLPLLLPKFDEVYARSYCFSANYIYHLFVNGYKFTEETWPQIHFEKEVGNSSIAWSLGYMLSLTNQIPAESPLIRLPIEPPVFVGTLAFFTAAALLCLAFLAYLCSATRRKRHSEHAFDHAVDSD

[4] = target: T4, Ectonucleoside triphosphate diphosphohydrolase 1 (Homo sapiens) (UniProt P49961); test: Inhibition of human NTPDase1 assessed as amount of inorganic phosphate released using ATP as the substrate preincubated at 100 uM for 3 mins before substrate addition after 15 mins by malachite green reagent method; how it was run: as §2
T4 sequence (whole entry): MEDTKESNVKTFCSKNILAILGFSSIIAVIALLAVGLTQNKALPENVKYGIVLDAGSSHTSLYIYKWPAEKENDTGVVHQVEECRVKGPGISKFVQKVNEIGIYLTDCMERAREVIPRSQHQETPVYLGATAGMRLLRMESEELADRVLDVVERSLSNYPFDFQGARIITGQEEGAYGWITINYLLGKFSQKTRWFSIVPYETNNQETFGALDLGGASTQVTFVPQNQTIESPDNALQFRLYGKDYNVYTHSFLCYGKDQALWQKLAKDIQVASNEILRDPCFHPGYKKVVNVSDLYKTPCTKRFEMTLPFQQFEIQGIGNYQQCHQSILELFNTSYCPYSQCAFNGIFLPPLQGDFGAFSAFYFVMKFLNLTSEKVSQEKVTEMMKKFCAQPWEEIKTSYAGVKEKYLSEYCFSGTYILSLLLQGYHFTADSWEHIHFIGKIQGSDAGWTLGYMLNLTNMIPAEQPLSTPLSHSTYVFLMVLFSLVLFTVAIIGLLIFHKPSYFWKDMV

[5] = target: T1, Ectonucleotide pyrophosphatase/phosphodiesterase family member 1 (Homo sapiens); test: Inhibition of human NPP1 expressed in COS7 cells assessed as production of p-nitrophenol using pnp-TMP as the substrate preincubated at 100 uM for 3 mins before substrate addition measured after 15 mins […]; type: cell-based; details: COS-7
How it was run: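 Crude extracts of COS-7 cells transiently transfected with human NPP1 or NPP3, preincubated 3 min at 37 °C in 1 mM CaCl2, 140 mM NaCl, 5 mM KCl, 50 mM Tris pH 8.5 with analogue at 100 μM. Reaction started with 100 μM pnp-TMP; p-nitrophenol at 410 nm after 15 min. Activity without analogue set as 100%. Mean ± SD of 3−6 experiments in triplicate.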

[6] = target: T5, Ectonucleotide pyrophosphatase/phosphodiesterase family member 1 (Homo sapiens, UniProt P22413); test: Mixed type inhibition of human NPP1 expressed in COS7 cells assessed as production of p-nitrophenol using pnp-TMP as the substrate preincubated for 3 mins before substrate addition measured after 15 mins by Dixon/Cornish Bowden method; type: cell-based, COS-7; details: read-out: Ki(app); how it was run: as §1
T5 sequence (P22413 whole entry): T1 sequence (whole entry)

inhibition [1]: Active
inhibition [2]: 30%
inhibition [3]: 50%
inhibition [4]: 50%
inhibition [5]: 90%
Ki [6]: 18 µM
SMILES: B[P@@](=O)(OC[C@H]1O[C@@H](n2cnc3c(N)ncnc32)[C@H](O)[C@@H]1O)OP(=O)(O)C(Cl)(Cl)P(=O)(O)O
